What was measured:
Cryptococcus neoformans = assay: Antifungal activity against Cryptococcus neoformans; assay type: functional
[1] = test system: Trichophyton mentagrophytes; assay: Compound was tested for antifungal activity against Trichophyton mentagrophytes
[2] = test system: Staphylococcus haemolyticus; assay: Antibacterial against Staphylococcus hemolyticus; assay type: functional
[3] = Ratio of animals cured to that of animals infected, tested in vivo for antifungal activity against vaginal candidosis in rat; 1/2
[4] = test system: Erysipelothrix rhusiopathiae; assay: Antibacterial activity against Erysipelothrix insidiosa; assay type: functional
Mucor = assay: Antifungal activity against Mucor species; assay type: functional
Candida albicans = assay: Antifungal activity against Candida albicans; assay type: functional
Aspergillus fumigatus = assay: Antifungal activity against Aspergillus fumigatus; assay type: functional
Trichophyton rubrum = assay: Antifungal activity against Trichophyton rubrum; assay type: functional
Candida tropicalis = assay: Antifungal activity against Candida tropicalis; assay type: functional
Saprolegnia [5] = assay: Antifungal activity against Saprolegnia species; assay type: functional
Streptococcus pyogenes = assay: Antibacterial activity against Streptococcus pyogenes; assay type: functional
Phialophora verrucosa [6] = assay: Antifungal activity against Phialophora verrucosa; assay type: functional
Microsporum canis = assay: Antifungal activity against Microsporum canis; assay type: functional
Sporothrix schenckii = assay: Antifungal activity against Sporothrix schenck ii; assay type: functional
Trichophyton benhamiae = assay: Antifungal activity against Trichophyton mentagrophytes; assay type: functional, trychophyton mentagrophytes
Saprolegnia [7] = assay: compound was tested for antifungal activity against Saprolegnia species; assay type: functional
[8] = Ratio of animals cured to that of animals infected, tested in vivo for antifungal activity against cutaneous candidosis in guinea pig; 0/2; assay type: functional
[9] = Ratio of animals cured to that of animals […], Tested in vivo for antifungal activity against vaginal candidosis in rat; 2/4; assay type: functional
[10] = Ratio of animals cured to that of animals infected, tested in vivo for antifungal activity against vaginal candidosis in rat; 0/2; assay type: functional
Method in brief: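 Rat experimental vaginal candidosis. Compounds were given orally as a suspension in polyethylene glycol 200 at 10 mg/kg/day for 14 consecutive days.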

[11] = Ratio of animals cured to that of animals infected, tested in vivo for antifungal activity against cutaneous candidosis in guinea pig; 1/2; assay type: functional
Phialophora verrucosa [12] = assay: compound was tested for antifungal activity against Phialophora verrucosa; assay type: functional
[13] = Ratio of animals cured to that of animals […], Tested in vivo for antifungal activity against vaginal candidosis in rat; 0/2; assay type: functional

Cc1ccc(C2COC(Cn3ccnc3)(c3ccc(Br)cc3)O2)cc1 (configuration not stated)
Inhibition (Cryptococcus neoformans): 10 µg/mL
Inhibition [1]: 10 µg/mL
Inhibition [2]: 10 µg/mL
Ratio [3]: 1
Inhibition [4]: 1 µg/mL
Inhibition (Mucor): 10 µg/mL
Inhibition (Candida albicans): 10 µg/mL
Inhibition (Aspergillus fumigatus): <1 µg/mL
Inhibition (Trichophyton rubrum): <1 µg/mL
Inhibition (Candida tropicalis): >100 µg/mL
Inhibition (Saprolegnia [5]): 100 µg/mL
Inhibition (Streptococcus pyogenes): 10 µg/mL
Inhibition (Phialophora verrucosa [6]): 100 µg/mL
Inhibition (Microsporum canis): <1 µg/mL
Inhibition (Sporothrix schenckii): 100 µg/mL

Clc1ccc(C2COC(Cn3ccnc3)(c3ccccc3)O2)c(Cl)c1 (configuration not stated)
Inhibition (Cryptococcus neoformans): 10 µg/mL
Inhibition [2]: 10 µg/mL
Inhibition (Trichophyton benhamiae): <1 µg/mL
Inhibition [4]: 10 µg/mL
Inhibition (Mucor): 100 µg/mL
Inhibition (Candida albicans): >100 µg/mL
Inhibition (Aspergillus fumigatus): 10 µg/mL
Inhibition (Trichophyton rubrum): <1 µg/mL
Inhibition (Candida tropicalis): >100 µg/mL
Inhibition (Saprolegnia [7]): 100 µg/mL
Inhibition (Streptococcus pyogenes): 1 µg/mL
Inhibition (Phialophora verrucosa [6]): 100 µg/mL
Ratio [8]: 0
Inhibition (Microsporum canis): 10 µg/mL
Inhibition (Sporothrix schenckii): 10 µg/mL

COc1ccc(CCC2COC(Cn3ccnc3)(c3ccc(Cl)cc3Cl)O2)cc1 (configuration not stated)
Inhibition (Cryptococcus neoformans): 1 µg/mL
Inhibition [2]: 100 µg/mL
Inhibition (Trichophyton benhamiae): <1 µg/mL
Inhibition [4]: <1 µg/mL
Inhibition (Mucor): 100 µg/mL
Inhibition (Candida albicans): 100 µg/mL
Inhibition (Aspergillus fumigatus): <1 µg/mL
Inhibition (Trichophyton rubrum): <1 µg/mL
Inhibition (Candida tropicalis): 10 µg/mL
Ratio [9]: 0.5
Inhibition (Saprolegnia [5]): 100 µg/mL
Inhibition (Streptococcus pyogenes): <1 µg/mL
Inhibition (Phialophora verrucosa [6]): 100 µg/mL
Ratio [8]: 0
Inhibition (Microsporum canis): 1 µg/mL
Inhibition (Sporothrix schenckii): 10 µg/mL

Clc1ccc(C2COC(Cn3ccnc3)(c3ccccc3)O2)cc1 (configuration not stated)
Inhibition (Cryptococcus neoformans): 10 µg/mL
Inhibition [2]: 100 µg/mL
Inhibition (Trichophyton benhamiae): <1 µg/mL
Inhibition [4]: 1 µg/mL
Inhibition (Mucor): 100 µg/mL
Inhibition (Candida albicans): >100 µg/mL
Inhibition (Aspergillus fumigatus): 10 µg/mL
Inhibition (Trichophyton rubrum): <1 µg/mL
Ratio [10]: 0
Inhibition (Candida tropicalis): 100 µg/mL
Ratio [11]: 1
Inhibition (Saprolegnia [5]): 100 µg/mL
Inhibition (Streptococcus pyogenes): 1 µg/mL
Inhibition (Phialophora verrucosa [6]): 100 µg/mL
Inhibition (Microsporum canis): <1 µg/mL
Inhibition (Sporothrix schenckii): 10 µg/mL

Clc1ccc(C2(Cn3ccnc3)OCC(CCc3ccccc3)O2)c(Cl)c1 (configuration not stated)
Inhibition (Cryptococcus neoformans): <1 µg/mL
Inhibition [2]: 10 µg/mL
Inhibition (Trichophyton benhamiae): <1 µg/mL
Inhibition [4]: <1 µg/mL
Inhibition (Mucor): 10 µg/mL
Inhibition (Candida albicans): 100 µg/mL
Inhibition (Aspergillus fumigatus): <1 µg/mL
Inhibition (Trichophyton rubrum): <1 µg/mL
Inhibition (Candida tropicalis): 10 µg/mL
Inhibition (Saprolegnia [5]): 100 µg/mL
Inhibition (Streptococcus pyogenes): <1 µg/mL
Inhibition (Phialophora verrucosa [12]): 100 µg/mL
Inhibition (Microsporum canis): <1 µg/mL
Ratio [13]: 0
Inhibition (Sporothrix schenckii): <1 µg/mL

Source: ChEMBL document CHEMBL1121748, “Antimycotic imidazoles. 5. Synthesis and antimycotic properties of 1-[[2-aryl-4-(arylalkyl)-1,3-dioxolan-2-yl]methyl]-1H-imidazoles” (1981)
